Source: ChEMBL document CHEMBL2176933 (J Med Chem, 2012)

Legend:
[1] = organism: Mus musculus; test: Genotoxicity in mouse by micronucleus study; format: toxicity, organism-based; details: in vivo
[2] = system: PBL; test: Genotoxicity in human PBL assessed as induction of micronuclei formation; format: toxicity, cell-based
[3] = Selectivity ratio of Ki for TTK to Ki for LRRK2
Summary of the method: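 Ratio computed as TTK Ki, from a Lanthascreen assay, divided by LRRK2 Ki from the biochemical assay.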

[4] = target: T1, Dual specificity protein kinase TTK (Homo sapiens, UniProt P33981); test: Inhibition of TTK
T1 sequence (P33981 whole entry): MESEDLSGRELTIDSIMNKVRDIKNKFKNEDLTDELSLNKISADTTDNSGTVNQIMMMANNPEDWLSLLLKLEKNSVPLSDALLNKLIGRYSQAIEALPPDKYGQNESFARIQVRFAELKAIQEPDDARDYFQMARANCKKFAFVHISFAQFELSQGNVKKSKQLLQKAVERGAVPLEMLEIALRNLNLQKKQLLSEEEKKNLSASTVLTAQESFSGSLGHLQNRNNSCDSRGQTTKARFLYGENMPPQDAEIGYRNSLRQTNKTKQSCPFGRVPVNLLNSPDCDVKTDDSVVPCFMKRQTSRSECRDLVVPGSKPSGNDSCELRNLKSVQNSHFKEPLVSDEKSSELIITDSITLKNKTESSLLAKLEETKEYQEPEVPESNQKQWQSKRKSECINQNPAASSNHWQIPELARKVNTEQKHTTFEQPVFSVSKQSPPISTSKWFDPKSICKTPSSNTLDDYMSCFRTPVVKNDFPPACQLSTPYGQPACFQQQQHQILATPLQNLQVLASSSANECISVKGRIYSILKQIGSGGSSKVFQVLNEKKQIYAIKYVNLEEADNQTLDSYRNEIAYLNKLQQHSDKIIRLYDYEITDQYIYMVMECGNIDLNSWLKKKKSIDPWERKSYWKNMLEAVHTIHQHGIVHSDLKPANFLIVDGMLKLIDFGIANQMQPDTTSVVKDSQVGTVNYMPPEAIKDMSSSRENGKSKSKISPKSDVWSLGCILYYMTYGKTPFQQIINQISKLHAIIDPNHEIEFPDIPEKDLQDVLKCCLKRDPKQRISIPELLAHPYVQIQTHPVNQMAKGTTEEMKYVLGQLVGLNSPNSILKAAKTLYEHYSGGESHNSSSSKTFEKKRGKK
Summary of the method: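 TTK Ki determined in a Lanthascreen biochemical assay.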

[5] = target: T2, Dual specificity protein kinase TTK (Homo sapiens) (UniProt P33981); test: Inhibition of TTK at 1 uM
T2 sequence (whole entry): T1 sequence (P33981 whole entry)
Summary of the method: (§1)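 Percent inhibition of TTK activity measured at 0.1 μM and 1 μM in a kinase selectivity profiling panel.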

[6] = target: T2, Dual specificity protein kinase TTK (Homo sapiens); test: Inhibition of TTK at 0.1 uM; summary of the method: as §1
[7] = system: MDR1 (human); test: Apparent permeability from apical to basolateral side of MDCK cells expressing human MDR1; format: ADME, cell-based, Canis lupus familiaris; details: dog
Summary of the method: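 Transport measured in an MDCK cell line transfected with human P-gp (MDR1); apical-to-basolateral and basolateral-to-apical permeability determined; efflux ratio taken as (B−A)/(A−B).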

[8] = Plasma protein binding in rat; format: ADME, cell-free; details: read-out: PPB (converted)
Summary of the method: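 Plasma protein binding measured in vitro in rat plasma; used to convert total clearance to unbound clearance and total to unbound plasma levels.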

[9] = Clearance in rat hepatocytes; format: ADME, cell-based, Liver, Hepatocyte
Summary of the method: (§2)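 Metabolic stability determined in vitro in cryopreserved hepatocytes, human and rat.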

[10] = Clearance in human hepatocytes; format: ADME, cell-based, Liver, Hepatocyte; summary of the method: as §2
[11] = Selectivity ratio of Ki for JAK2 to Ki for LRRK2
Summary of the method: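 Ratio computed as JAK2 Ki divided by LRRK2 Ki, both from biochemical assays.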

[12] = target: T3, Leucine-rich repeat serine/threonine-protein kinase 2 (Homo sapiens, UniProt Q5S007); test: Inhibition of autophosphorylation of LRRK2 in human HEK293 cells; format: cell-based
[13] = target: T3, Leucine-rich repeat serine/threonine-protein kinase 2; test: Inhibition of LRRK2 using FAM-LRRKtide as substrate after 120 mins by microfluidic capillary electrophoresis assay
[14] = system: MDCK; test: Efflux ratio of permeability from basolateral to apical over apical to basolateral side in MDCK cells expressing human MDR1; details: dog
[15] = Solubility of the compound; format: physicochemical
[16] = target: T4, Cytochrome P450 1A2 (Homo sapiens, UniProt P05177); test: Time dependent inhibition of CYP1A2; format: ADME
T4 sequence (P05177 whole entry): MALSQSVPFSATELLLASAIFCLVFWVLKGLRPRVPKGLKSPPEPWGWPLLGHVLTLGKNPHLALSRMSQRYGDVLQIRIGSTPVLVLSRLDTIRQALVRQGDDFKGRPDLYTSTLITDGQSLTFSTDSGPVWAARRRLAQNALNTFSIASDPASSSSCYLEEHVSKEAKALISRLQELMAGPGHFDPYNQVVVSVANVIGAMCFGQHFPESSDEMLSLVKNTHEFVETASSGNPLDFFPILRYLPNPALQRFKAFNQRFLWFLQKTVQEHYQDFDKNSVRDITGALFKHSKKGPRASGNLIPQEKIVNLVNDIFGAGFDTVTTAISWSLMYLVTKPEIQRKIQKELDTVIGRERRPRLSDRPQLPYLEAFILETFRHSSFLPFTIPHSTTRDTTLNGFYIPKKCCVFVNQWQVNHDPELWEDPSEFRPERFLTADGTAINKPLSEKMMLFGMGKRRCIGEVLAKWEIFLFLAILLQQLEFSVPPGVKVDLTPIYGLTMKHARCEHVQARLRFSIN

[17] = system: Nucleic Acid; test: Ratio of drug level CSF to unbound drug level in plasma in cynomolgus monkey at 10 to 65 mg/kg, po administered for 7 days; format: ADME, organism-based, Macaca fascicularis; set-up: dose 10-65 mg/kg, route oral; details: in vivo, 168 h
Summary of the method: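 Cynomolgus monkeys in a 7-day repeat-dose toxicity study at 10, 25 and 65 mg/kg. Terminal CSF and plasma levels were taken 24 h after the last dose on day 7. Plasma drug was converted to unbound using in vitro plasma protein binding, and the ratio is expressed as CSF over unbound plasma.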

[18] = system: Cynomolgus monkey; test: Unbound plasma AUC (0 to 24 hrs) in cynomolgus monkey at 65 mg/kg, po administered for 7 days; format: ADME, organism-based, Macaca fascicularis; set-up: dose 65 mg/kg, route oral; details: in vivo
[19] = Ratio of unbound drug level in brain to plasma in cynomolgus monkey at 10 to 65 mg/kg, po administered for 7 days; format: ADME, organism-based, Macaca fascicularis; set-up: dose 10-65 mg/kg, route oral; details: brain and plasma (unbound)
Summary of the method: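 Cynomolgus monkeys in a 7-day repeat-dose toxicity study at 10, 25 and 65 mg/kg. Terminal brain and CSF levels were taken 24 h after the day-7 dose. Total brain/plasma levels were converted to an unbound brain/unbound plasma ratio using in vitro plasma and brain protein binding values.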

[20] = system: Cynomolgus monkey; test: Unbound plasma AUC (0 to 24 hrs) in cynomolgus monkey at 25 mg/kg, po administered for 7 days; format: ADME, organism-based, Macaca fascicularis; set-up: dose 25 mg/kg, route oral; details: in vivo
[21] = system: Cynomolgus monkey; test: Unbound plasma AUC (0 to 24 hrs) in cynomolgus monkey at 10 mg/kg, po administered for 7 days; format: ADME, organism-based, Macaca fascicularis; set-up: dose 10 mg/kg, route oral; details: in vivo
[22] = system: Rattus norvegicus; test: Unbound plasma AUC (0 to 24 hrs) in Sprague-Dawley rat at 100 mg/kg, po administered for 7 days; format: ADME, organism-based; set-up: dose 100 mg/kg, route oral; details: in vivo
[23] = system: Rattus norvegicus; test: Unbound plasma AUC (0 to 24 hrs) in Sprague-Dawley rat at 50 mg/kg, po administered for 7 days; format: ADME, organism-based; set-up: dose 50 mg/kg, route oral; details: in vivo
[24] = system: Rattus norvegicus; test: Unbound plasma AUC (0 to 24 hrs) in Sprague-Dawley rat at 10 mg/kg, po administered for 7 days; format: ADME, organism-based; set-up: dose 10 mg/kg, route oral; details: in vivo
[25] = system: Rattus norvegicus; test: Toxicity in Sprague-Dawley rat assessed as mortality at 10 to 100 mg/kg, po administered for 7 days; format: organism-based; set-up: dose 10-100 mg/kg, route oral; details: in vivo, 168 h
[26] = system: Rattus norvegicus; test: Unbound plasma AUC (0 to 24 hrs) in Sprague-Dawley rat at 100 mg/kg, po qd for 2 days; format: ADME, organism-based; set-up: dose 100 mg/kg, route oral; details: in vivo
[27] = system: Rattus norvegicus; test: Genotoxicity in Sprague-Dawley rat assessed as micronucleated polychromatic erythrocytes in bone marrow at 100 mg/kg, po qd for 2 days; format: toxicity, organism-based; set-up: dose 100 mg/kg, route oral; details: in vivo, 48 h
[28] = Plasma protein binding in cynomolgus monkey; format: ADME, cell-free, Macaca fascicularis; details: read-out: PPB (converted)
[29] = system: Mus musculus; test: Inhibition of LRRK2 G2019S mutant phosphorylation at Ser1292 in po dosed BAC transgenic mouse brain after 1 to 24 hrs; format: functional, organism-based
Summary of the method: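 Single oral dose of 15 or 50 mg/kg in G2019S human LRRK2 BAC transgenic mice. Hippocampus sampled at 1, 3, 6 and 12 h (n = 4/dose) and at 24 h (n = 1) to measure pSer1292 LRRK2 and brain compound levels. Inhibition expressed relative to vehicle-dosed mice (n = 3), with a direct inhibition PK/PD model fitted.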

[30] = system: Mus musculus; test: Inhibition of LRRK2 G2019S mutant phosphorylation at Ser1292 in ip dosed BAC transgenic mouse brain after 1 to 24 hrs; format: functional, organism-based
Summary of the method: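 Single ip injection of 10 or 50 mg/kg in BAC transgenic mice expressing human G2019S LRRK2. Hippocampus collected at 1, 2.5 or 6 h post-dose (n = 3/dose). pSer1292 LRRK2 and compound concentration measured in brain. Percent inhibition normalised to vehicle-dosed mice (n = 3), with a direct inhibition model fitted to the data.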

[31] = target: 5-hydroxytryptamine receptor 2B (Homo sapiens) (UniProt P41595); test: Inhibition of recombinant human 5HT2B receptor expressed in CHO cells at 10 uM; format: cell-based
[32] = target: ALK tyrosine kinase receptor (Homo sapiens) (UniProt Q9UM73); test: Inhibition of ALK at 0.1 uM
Summary of the method: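 Percent inhibition measured in a commercial kinase selectivity profiling panel, with compound tested at a single concentration of 0.1 μM.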

[33] = target: T3, Leucine-rich repeat serine/threonine-protein kinase 2; details: 0.1 uM

T3 sequence (Q5S007 whole entry): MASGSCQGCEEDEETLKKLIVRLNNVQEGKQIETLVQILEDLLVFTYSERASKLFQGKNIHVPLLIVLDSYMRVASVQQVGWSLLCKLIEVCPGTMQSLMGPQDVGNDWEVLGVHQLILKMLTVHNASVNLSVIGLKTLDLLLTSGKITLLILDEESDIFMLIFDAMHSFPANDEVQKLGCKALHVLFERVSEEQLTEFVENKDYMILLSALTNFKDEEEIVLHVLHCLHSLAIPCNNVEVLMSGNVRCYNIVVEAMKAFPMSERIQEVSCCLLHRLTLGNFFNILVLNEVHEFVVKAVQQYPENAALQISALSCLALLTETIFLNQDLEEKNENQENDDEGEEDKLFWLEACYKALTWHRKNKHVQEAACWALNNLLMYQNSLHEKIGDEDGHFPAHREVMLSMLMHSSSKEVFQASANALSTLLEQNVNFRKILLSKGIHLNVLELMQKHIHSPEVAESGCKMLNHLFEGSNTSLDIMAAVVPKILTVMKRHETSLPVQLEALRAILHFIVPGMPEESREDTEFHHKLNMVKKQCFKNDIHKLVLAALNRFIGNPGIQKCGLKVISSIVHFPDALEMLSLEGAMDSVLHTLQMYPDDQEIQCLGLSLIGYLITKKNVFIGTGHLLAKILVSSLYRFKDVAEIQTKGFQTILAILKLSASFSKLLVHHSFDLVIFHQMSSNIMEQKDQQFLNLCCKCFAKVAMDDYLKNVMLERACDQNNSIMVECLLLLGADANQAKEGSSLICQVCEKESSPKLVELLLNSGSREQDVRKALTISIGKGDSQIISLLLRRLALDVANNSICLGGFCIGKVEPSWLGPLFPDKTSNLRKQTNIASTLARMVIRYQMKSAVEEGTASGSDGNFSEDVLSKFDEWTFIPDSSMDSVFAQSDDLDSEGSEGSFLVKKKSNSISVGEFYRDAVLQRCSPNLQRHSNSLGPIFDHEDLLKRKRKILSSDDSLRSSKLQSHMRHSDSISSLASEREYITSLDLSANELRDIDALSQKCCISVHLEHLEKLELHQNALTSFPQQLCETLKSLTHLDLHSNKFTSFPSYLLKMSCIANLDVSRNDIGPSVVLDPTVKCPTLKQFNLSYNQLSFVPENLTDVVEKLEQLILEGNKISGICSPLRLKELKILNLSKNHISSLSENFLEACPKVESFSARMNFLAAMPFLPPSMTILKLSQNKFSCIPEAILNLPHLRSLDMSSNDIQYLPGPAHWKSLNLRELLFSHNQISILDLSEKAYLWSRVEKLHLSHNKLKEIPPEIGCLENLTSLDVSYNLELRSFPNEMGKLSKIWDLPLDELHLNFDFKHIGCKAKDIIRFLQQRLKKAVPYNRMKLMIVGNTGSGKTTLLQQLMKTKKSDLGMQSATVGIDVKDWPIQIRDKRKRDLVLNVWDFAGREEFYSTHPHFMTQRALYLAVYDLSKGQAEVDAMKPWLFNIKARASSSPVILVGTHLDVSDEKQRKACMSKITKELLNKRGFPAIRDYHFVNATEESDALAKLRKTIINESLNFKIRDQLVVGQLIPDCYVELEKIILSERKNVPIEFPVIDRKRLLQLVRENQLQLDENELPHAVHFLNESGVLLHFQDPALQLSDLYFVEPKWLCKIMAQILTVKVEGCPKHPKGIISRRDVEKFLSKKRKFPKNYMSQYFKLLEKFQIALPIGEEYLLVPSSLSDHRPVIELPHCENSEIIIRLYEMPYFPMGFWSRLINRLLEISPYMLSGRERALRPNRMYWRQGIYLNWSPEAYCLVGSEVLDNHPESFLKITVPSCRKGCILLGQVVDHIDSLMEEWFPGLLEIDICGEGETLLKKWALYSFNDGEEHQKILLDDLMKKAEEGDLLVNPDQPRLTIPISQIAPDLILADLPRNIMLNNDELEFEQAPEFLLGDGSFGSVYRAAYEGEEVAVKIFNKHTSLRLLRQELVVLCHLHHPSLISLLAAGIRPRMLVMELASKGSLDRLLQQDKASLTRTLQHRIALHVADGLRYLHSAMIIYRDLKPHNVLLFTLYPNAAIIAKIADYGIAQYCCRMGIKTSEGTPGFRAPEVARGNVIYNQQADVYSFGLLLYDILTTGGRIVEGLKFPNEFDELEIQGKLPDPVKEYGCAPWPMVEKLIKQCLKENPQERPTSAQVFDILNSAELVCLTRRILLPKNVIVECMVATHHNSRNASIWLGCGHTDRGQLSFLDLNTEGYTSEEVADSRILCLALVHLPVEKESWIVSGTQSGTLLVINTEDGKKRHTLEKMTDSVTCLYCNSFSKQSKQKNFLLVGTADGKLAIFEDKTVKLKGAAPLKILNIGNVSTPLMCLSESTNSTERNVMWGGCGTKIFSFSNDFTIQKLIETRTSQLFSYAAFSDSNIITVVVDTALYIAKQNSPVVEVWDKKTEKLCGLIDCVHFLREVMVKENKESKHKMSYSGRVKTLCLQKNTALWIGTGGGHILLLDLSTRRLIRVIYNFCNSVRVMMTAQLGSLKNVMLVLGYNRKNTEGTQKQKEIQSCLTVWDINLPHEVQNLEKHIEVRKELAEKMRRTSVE
Chain of 5-hydroxytryptamine receptor 2B (Homo sapiens) (P41595 whole entry): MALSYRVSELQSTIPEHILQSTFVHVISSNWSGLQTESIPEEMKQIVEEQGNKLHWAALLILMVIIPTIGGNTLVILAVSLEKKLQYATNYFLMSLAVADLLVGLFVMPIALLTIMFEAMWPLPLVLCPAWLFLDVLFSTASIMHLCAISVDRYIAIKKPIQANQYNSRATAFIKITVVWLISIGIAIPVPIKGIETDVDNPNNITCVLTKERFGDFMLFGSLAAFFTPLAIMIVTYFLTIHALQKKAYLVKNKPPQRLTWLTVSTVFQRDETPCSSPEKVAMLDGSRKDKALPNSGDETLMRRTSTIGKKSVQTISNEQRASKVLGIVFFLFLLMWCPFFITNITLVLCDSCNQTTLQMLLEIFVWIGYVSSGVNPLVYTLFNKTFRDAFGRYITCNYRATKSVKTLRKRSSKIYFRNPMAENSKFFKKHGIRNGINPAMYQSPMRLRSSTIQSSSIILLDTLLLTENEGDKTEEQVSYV
Chain of ALK tyrosine kinase receptor (Homo sapiens) (Q9UM73 19-1620 limits assumed): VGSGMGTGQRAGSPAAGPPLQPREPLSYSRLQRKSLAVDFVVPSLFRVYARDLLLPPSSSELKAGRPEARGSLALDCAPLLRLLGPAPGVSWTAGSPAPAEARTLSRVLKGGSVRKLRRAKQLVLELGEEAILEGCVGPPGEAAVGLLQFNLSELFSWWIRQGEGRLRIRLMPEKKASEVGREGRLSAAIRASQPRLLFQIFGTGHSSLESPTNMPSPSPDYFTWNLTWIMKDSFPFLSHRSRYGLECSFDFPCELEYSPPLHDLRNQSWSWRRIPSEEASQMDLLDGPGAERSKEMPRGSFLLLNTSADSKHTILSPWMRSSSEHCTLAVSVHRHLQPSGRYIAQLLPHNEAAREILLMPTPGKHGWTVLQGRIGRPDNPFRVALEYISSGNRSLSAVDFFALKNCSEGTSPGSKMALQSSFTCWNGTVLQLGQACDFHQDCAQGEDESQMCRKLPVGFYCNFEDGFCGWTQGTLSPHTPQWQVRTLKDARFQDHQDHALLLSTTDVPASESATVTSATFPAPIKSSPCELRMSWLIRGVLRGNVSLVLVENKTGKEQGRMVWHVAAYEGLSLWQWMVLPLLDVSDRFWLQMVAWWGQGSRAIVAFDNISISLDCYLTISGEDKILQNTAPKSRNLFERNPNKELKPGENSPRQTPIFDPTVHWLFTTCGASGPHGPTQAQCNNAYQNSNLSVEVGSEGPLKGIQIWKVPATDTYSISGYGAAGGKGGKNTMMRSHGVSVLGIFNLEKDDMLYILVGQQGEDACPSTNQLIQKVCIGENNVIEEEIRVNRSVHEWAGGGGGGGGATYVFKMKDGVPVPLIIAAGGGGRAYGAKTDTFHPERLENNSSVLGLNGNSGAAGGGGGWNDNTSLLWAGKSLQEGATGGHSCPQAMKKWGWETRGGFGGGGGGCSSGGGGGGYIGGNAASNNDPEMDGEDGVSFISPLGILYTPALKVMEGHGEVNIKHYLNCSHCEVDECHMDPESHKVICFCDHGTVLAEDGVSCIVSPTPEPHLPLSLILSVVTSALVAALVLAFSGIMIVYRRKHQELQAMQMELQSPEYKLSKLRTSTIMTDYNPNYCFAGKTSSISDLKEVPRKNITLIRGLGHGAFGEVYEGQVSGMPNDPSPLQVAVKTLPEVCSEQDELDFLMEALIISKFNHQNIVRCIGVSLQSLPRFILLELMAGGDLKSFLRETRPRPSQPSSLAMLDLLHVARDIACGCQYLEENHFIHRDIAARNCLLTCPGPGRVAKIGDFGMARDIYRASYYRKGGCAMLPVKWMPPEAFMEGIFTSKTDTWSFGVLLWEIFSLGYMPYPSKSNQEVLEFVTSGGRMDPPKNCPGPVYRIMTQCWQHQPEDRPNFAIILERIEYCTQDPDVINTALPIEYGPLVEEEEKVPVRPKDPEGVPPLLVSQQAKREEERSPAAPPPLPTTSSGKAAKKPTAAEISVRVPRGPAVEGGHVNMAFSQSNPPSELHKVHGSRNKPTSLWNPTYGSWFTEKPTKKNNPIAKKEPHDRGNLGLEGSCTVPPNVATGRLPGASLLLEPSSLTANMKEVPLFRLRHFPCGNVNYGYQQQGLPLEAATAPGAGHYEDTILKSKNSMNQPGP

Compound | Ratio Ki [3] | inhibition [6] [%] | Papp A→B [7] [×10⁻⁶ cm/s] | fraction unbound [8] | CLhep predicted [9] [mL/min/kg] | CLhep predicted [10] [mL/min/kg] | Ratio Ki [11] | IC50 [12] [nM] | Ki [13] [nM] | Ratio [14] | further results
CNc1nc(Nc2ccc(C(=O)N3CCOCC3)cc2OC)ncc1C(F)(F)F | 13 | 55 | 18.2 | 0.137 | 7.6 | 1.8 | > 1930 | 9 | 2 | 1.2 | Activity [1]: Toxic; Activity [2]: Toxic; Ki [4]: 25 nM; inhibition [5]: 98%
CNc1nc(Nc2ccc(-c3nnnn3C)cc2Cl)ncc1C(F)(F)F | 3.3 |  |  |  |  |  |  | 100 | 8 | 0.7 | solubility [15]: Insoluble; inhibition (INH) [16]: Active
CCNc1nc(Nc2cc(F)c(C(=O)N3CCOCC3)cc2OC)ncc1C(F)(F)F | 53 | > 65 | 10.4 | 0.034 | 14 | 3.2 | > 3200 | 9 | 1 | 0.9 | Ratio [17]: 0.82; fAUC [18]: 7.8 µM·h; Kp uu at 168 h [19]: 0.6; fAUC [20]: 3.1 µM·h; fAUC [21]: 0.8 µM·h; fAUC [22]: 4.7 µM·h; fAUC [23]: 3.9 µM·h; fAUC [24]: 0.8 µM·h; Activity [25]: Non-toxic; fAUC [26]: 5.95 µM·h; Activity [27]: Non-toxic; fraction unbound [28]: 0.055; inhibition [29]: Dose-dependent effect; inhibition [30]: Dose-dependent effect; inhibition [31]: > 70%; inhibition [32]: > 65%; inhibition [33]: > 65%
